Bioassay records deposited in PubChem by several laboratories.
MT stabilize HCS: microtubule stabilizers in HeLa cells, primary screen, imaging, high-content imaging. % tubulin-high responders, % at 10 µM. HeLa tubulin immunostaining HCS, 24 h; share of cells brighter than vehicle mean+2SD. 200,000 compounds, 0.83% hits;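 active = plate Z-score above 3 for both tubulin-high and condensed-nucleus cell shares, with cell loss under 80%, at 10 µM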;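 also: anti alpha tubulin signal scored within the nucleus-defined area of each cell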
NPY-Y1 PAM-ag: NPY-Y1 receptor potentiators or agonists, primary screen, cell-based; AID 1304, 2008; Neuropeptide Y receptor type 1 (Homo sapiens), P25929; activation, % at 3.6 µM; 220,000 compounds, 0.37% hits; NPY-Y1 expressing cells, potentiator/agonist activation; in the data active = activation above about 33%, passing the limit was not always enough;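 also: cells stimulated with NPY at EC10 then isoproterenol at EC100; 0% = low agonist plus stimulus and 100% = saturating agonist plus stimulus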
Target sequence (P25929 whole entry, looked up): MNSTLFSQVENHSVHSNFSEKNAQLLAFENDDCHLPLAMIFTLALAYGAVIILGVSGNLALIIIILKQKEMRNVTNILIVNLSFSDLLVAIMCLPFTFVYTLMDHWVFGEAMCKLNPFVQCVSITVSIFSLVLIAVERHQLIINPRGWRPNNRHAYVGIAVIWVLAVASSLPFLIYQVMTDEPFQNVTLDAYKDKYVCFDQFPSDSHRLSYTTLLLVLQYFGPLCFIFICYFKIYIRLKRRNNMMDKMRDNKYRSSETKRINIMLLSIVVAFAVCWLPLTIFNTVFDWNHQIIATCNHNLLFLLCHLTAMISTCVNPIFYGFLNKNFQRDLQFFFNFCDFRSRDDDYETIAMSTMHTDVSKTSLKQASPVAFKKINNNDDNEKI
bCat nuc transl: modulators of beta-catenin nuclear translocation, primary screen, imaging, HeLa cells, immunofluorescence, high-content | nuclear translocation activity, % at 5 µM | 190,000 compounds, 0.3% hits | AID 1665, 2009;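 active = nuclear translocation activity above 50% at 5 µM, with a well cell count of 50 or more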;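 also: per-cell ratio of nuclear to cytoplasmic median beta-catenin stain intensity; plate controls were DMSO negative control for no effect and GSK-3 inhibitor IX positive control for full effect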
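System: HeLa cells, endogenous beta-catenin; compound dosing: 5 µM primary single dose, 0.1% DMSO, 0.02–20 µM confirmation series; incubation: 24 h compound exposure at 37°C, 5% CO2; signal: beta-catenin immunofluorescence imaging with DAPI; evaluation: % activation, nuclear-to-cytoplasmic median beta-catenin signal ratio per cell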
NPY2 pot ag: NPY-Y2 potentiators or agonists, primary screen, cell-based; Neuropeptide Y receptor type 2 (Homo sapiens), P49146; 220,000 compounds, 0.45% hits; AID 1359, 2008; activation, % at 3.6 µM; cells expressing NPY-Y2, potentiator/agonist read-out; in the data active = activation above about 27%;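 also: cells stimulated with NPY near EC25 plus isoproterenol at EC100; 0% = vehicle plus submaximal agonist and 100% = vehicle plus saturating agonist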
Target sequence (P49146 whole entry, looked up): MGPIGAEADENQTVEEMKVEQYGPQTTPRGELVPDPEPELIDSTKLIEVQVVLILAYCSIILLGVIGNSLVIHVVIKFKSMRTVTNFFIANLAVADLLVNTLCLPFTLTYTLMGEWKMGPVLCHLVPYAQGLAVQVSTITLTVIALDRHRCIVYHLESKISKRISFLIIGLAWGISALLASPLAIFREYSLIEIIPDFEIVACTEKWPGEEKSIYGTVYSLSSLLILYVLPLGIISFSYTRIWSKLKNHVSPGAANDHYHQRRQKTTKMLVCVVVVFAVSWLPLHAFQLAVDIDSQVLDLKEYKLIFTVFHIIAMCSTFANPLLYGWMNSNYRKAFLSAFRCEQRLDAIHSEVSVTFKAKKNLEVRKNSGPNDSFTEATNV
NPY Y2 blocker: NPY-Y2 receptor antagonists, primary screen, cell-based. NPY-Y2 expressing cells, antagonist mode. 140,000 compounds, 0.99% hits. AID 793, 2007. inhibition, % at 2.7 µM; in the data active = inhibition above about 17%;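 also: 0% = vehicle with agonist challenge and 100% = reference antagonist with challenge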
NPY-Y1 antag: NPY-Y1 receptor antagonists, primary screen, cell-based; Neuropeptide Y receptor type 1 (Homo sapiens), P25929; HEK293-CNG Y1 cells, membrane potential fluorescence; NPY at EC95, then isoproterenol; inhibition, % at 3.6 µM; 200,000 compounds, 1% hits;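 active = inhibition above the campaign mean inhibition of all tested compounds plus 3 SD, cut at about 20% in these data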;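 also: 0% = DMSO wells given NPY plus isoproterenol and 100% = isoproterenol alone without NPY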
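Material: HEK293 cells with Y1 receptor plus CNG channel; times: compound incubation 1 h at room temperature, readout 45 min post-stimulation; signal: fluorescence, membrane potential probe; read-out basis: fluorescence ratio normalized to % inhibition between controls; benchmarks: full-block control isoproterenol-only wells, zero-block control NPY plus isoproterenol wells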
NPY-Y2 pot conf: NPY-Y2 potentiators or agonists, confirmation, cell-based. shares compounds with NPY2 pot ag. cell-based NPY-Y2 potentiator/agonist assay. activation, % at 3.6 µM. 450 compounds, 20% hits; in the data active = activation above about 33%
NPY-Y1 counter: NPY-Y1 potentiators or agonists, counter-screen for NPY-Y2 potentiator project, cell-based, fluorescence | AID 1651, 2009 | Y1 HEK293-CNG cells, membrane potential fluorescence | 450 compounds, 20% hits | shares compounds with NPY2 pot ag | activation, % at 3.6 µM; in the data active = activation above about 45%;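 also: cells stimulated with submaximal NPY then isoproterenol with phosphodiesterase inhibitor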
NPY-Y1 agonist 2: NPY-Y1 direct agonists, selectivity assay for NPY-Y2 potentiator project, cell-based, fluorescence | shares compounds with NPY2 pot ag | HEK293 Y1-CNGC, membrane potential fluorescence, agonism | activation, % at 3.6 µM | 450 compounds, 37% hits | AID 1702, 2009;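 active = activation above the mean of DMSO-only control wells plus 3 SD, cut at about 18% in these data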;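 also: cells stimulated with 1 µM isoproterenol plus the PDE inhibitor Ro 20-1724; 0% = isoproterenol with DMSO and no NPY and 100% = 40 nM NPY; Y1 agonists lower the membrane potential dye signal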
CNGC inhibitor: CNGC cAMP sensor activity inhibitors, counter-screen for NPY-Y2 potentiator project, cell-based, HEK293-CNG parental, membrane potential fluorescence | 450 compounds, 32% hits | shares compounds with NPY2 pot ag | inhibition, % at 3.6 µM | isoproterenol cAMP;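 active = inhibition above the control-well mean plus 3 SD of those wells, cut at about 22% in these data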;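 also: 0% = DMSO with isoproterenol and 100% = DMSO without isoproterenol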
NPY-Y2 ag 2: NPY-Y2 direct agonists, counter-screen for NPY-Y2 potentiator project, cell-based, fluorescence | activation, % at 3.6 µM | 450 compounds, 56% hits | HEK293 Y2/CNGC cells, membrane potential fluorescence, agonist mode | shares compounds with NPY2 pot ag | AID 1710, 2009;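 active = activation above the mean of solvent-only control wells plus 3 SD, cut at about 10% in these data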;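 also: cells stimulated by isoproterenol with no NPY added so direct agonism is tested; 0% = DMSO with isoproterenol alone and 100% = NPY at EC100 plus isoproterenol; agonism lowers probe fluorescence through less cAMP and CNG channel opening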
An asterisk follows results filed as active; . = no result shown. A selection: hits, their analogues and other compounds. The true share with any hit is near 2.6%.

SMILES	MT stabilize HCS	NPY-Y1 PAM-ag	bCat nuc transl	NPY2 pot ag	NPY Y2 blocker	NPY-Y1 antag	NPY-Y2 pot conf	NPY-Y1 counter	NPY-Y1 agonist 2	CNGC inhibitor	NPY-Y2 ag 2
CCCOc1ccc(/C=N/Nc2ccc(C(=O)O)cc2)c(OCCC)c1	2	15	0	30*	.	1	13	17	11	9	21*
O=C1c2ccccc2C(=O)c2c1ccc(C(=O)N1CCCCC1)c2NCCO	2	21	-2	2	-2	2	.	.	.	.	.
CC1CCCCC1NS(=O)(=O)c1ccc(S(=O)(=O)NCc2ccncc2)cc1 (centres undefined)	2	-3	4	37*	-3	-13	7	-24	-13	1	0
CCOC(=O)c1ccc2c(c1)nc(-c1ccc(F)cc1)c1nccn12	2	-8	.	-4	1	-2	.	.	.	.	.
O=C(N/N=C/c1ccc([N+](=O)[O-])cc1)c1cc(C2CC2)nc2ccccc12	.	5	3	-15	.	.	.	.	.	.	.
O=C(O)C1CC=CCC1C(=O)N1CCN(c2nc(-c3ccccc3)c3ccccc3n2)CC1 (centres undefined)	2	43	6	37*	7	14	17	2	18*	-6	14*
CCn1[nH]c(=O)c(=Nc2c(C)n(C)n(-c3ccccc3)c2=O)cc1-c1ccc(Cl)cc1	4	53	0	41*	1	-7	38*	60*	43*	53*	30*
COc1ccc(C(=O)N2CCC(O)(c3ccc(Cl)cc3)CC2)cc1OC	.	22	0	95*	.	.	-2	-10	-7	3	0
Cc1ccc2[nH]c(C)c(/C=N/Nc3nc4ccccc4s3)c2c1	4	30	-1	38*	-5	-12	42*	53*	31*	38*	39*
C#CCn1c(=NC(=O)c2cc(-c3cccs3)nc3ccccc23)sc2cc(S(N)(=O)=O)ccc21	11	8	1	6	0	0	.	.	.	.	.
Cc1nc2ccccc2cc1OCc1ccccc1	2	10	1	8	8	-1	.	.	.	.	.
C=C(C)CN(CC)C(=O)CC1C(=O)NCCN1CC(C)(C)C (centres undefined)	.	17	2	51*	.	.	1	11	-1	2	6
COCCCn1c(O)c(/C=C2\N=C(C#N)C(=Nc3ccc(C)cc3)O2)sc1=S	.	27	0	37*	.	.	19	9	-2	-4	27*
CCOC(=O)C1=C(C)NC(C)=C(C(=O)OC)C1c1cccc([N+](=O)[O-])c1 (centres undefined)	4	-36	-1	4	4	11	.	.	.	.	.
COc1ccc(N2CCN(C(=O)c3c(-c4ccccc4)noc3C)CC2)cc1	5	-4	-4	4	0	-2	.	.	.	.	.
CCN(CC)CCCN(C(=O)c1ccco1)c1nc(-c2ccc(C)cc2)cs1	4	17	1	25*	.	11	64*	65*	45*	58*	62*
N/C(=N\OC(=O)c1ccc(OCC(F)(F)F)nc1)c1ccc(Cl)cc1	.	-36	0	82*	.	.	-11	-5	-16	-11	9
CC(C)COc1ccc(-c2nn(-c3ccccc3)cc2C(=O)Nc2nccs2)cc1	1	2	-9	-4	-1	2	.	.	.	.	.
Cc1cc(Nc2ccccc2)nc(-c2ccccc2O)n1	4	1	0	34*	-5	-6	37*	43	29*	27*	37*
COc1cccc(C(=O)Nc2ccccc2F)c1	4	16	0	30*	.	4	-3	-5	5	3	-4
OC1(C(F)(F)F)CC(c2ccc3ccccc3c2)=NO1 (centres undefined)	.	-32	0	-42	.	.	.	.	.	.	.
CCOC(=O)c1c(N)sc2c(OCC)c(Br)ccc12	3	-23	-1	-9	8	7	.	.	.	.	.
O=C(O)CCC(=O)NNC(=O)c1ccc(Br)cc1	3	-2	-7	-1	2	-1	.	.	.	.	.
CN(C)C(CN=C1NS(=O)(=O)c2ccccc21)c1ccco1 (centres undefined)	2	16	0	51*	.	-5	0	6	-3	-1	-3
N#Cc1cc(S(=O)(=O)c2ccc(Cl)cc2)c(N)[nH]c1=O	1	-14	1	54*	.	5	0	-2	-4	3	10
SMILES	MT stabilize HCS	NPY-Y1 PAM-ag	bCat nuc transl	NPY2 pot ag	NPY Y2 blocker	NPY-Y1 antag	NPY-Y2 pot conf	NPY-Y1 counter	NPY-Y1 agonist 2	CNGC inhibitor	NPY-Y2 ag 2
CCCCOc1ccc(C(=O)NC)cc1	3	5	.	12	0	2	.	.	.	.	.
CCCc1nn(C(=O)c2ccccc2)c2c1C(=O)CC(C)(C)C2	2	9	.	6	-1	3	.	.	.	.	.
O=C(CN1CCN(Cc2ccccc2Cl)C1=O)NCCCN1CCOCC1	.	-23	1	2	.	.	.	.	.	.	.
NNC(=O)c1cc2sccc2s1	.	-4	-3	-36	.	.	.	.	.	.	.
Cc1cc(=O)oc(C)c1C(=O)Nc1ccc(F)cc1	.	5	1	-23	.	.	.	.	.	.	.
CCOC(=O)C(=CNc1ccc(NC2=NCC(C)S2)cc1)C(=O)OCC (centres undefined)	2	25	-3	47*	2	-2	11	29	15	-1	10
CN(C)CCCN(C(=O)c1ccc(Br)s1)c1nc2cc3c(cc2s1)OCO3	4	31	-1	43*	.	8	67*	79*	55*	66*	63*
Fc1ccc2c(c1)/C(=N/Nc1ccccn1)CCS2	3	-4	-3	30*	.	1	10	16	27*	17	22*
CCOC(=O)c1cnc2ccc(C(=O)OC)cc2c1Nc1ccc2c(c1)OCCO2	1	-9	.	-7	2	2	.	.	.	.	.
